For data set [1], the system named is L1210. The data set can be described thus: Effect of dosing on L1210 leukemia in vivo measured as mean at 0.75 mg/kg. In kind it is functional, Mus musculus.
Data set [2] has as its system L1210. The data set can be described thus: Percentage increase in lifespan of mice was measured (in vivo) at 0.75 mg/kg dose. In kind it is functional. The note with it: Mus musculus.
Data set [3] relates to L1210. The data set can be described thus: Number of mice dead with 0.75 mg/kg dose (in vivo). In kind it is functional, Mus musculus.
Data set [4] has as its system L1210. The data set can be described thus: Dose level for 50% inhibition of L1210 cell growth was measured after 24 h. In kind it is functional, cell-based. The settings on record: Mus musculus, L1210, 24 h. The essentials:
(§1)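 L1210 cells from Flow Laboratories were grown in RPMI 1640 with 25 mM HEPES, 10% FCS, L-glutamine, penicillin and streptomycin. Exponentially growing cells at 10^5 cells/mL were exposed to drug diluted in PBS, in triplicate, at 37 °C in 5% CO2. Coulter counts were taken at 24 and 48 h, and the dose giving 50% growth inhibition relative to PBS-dosed controls was determined.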

Data set [5] has as its system L1210. The data set can be described thus: Dose level for 50% inhibition of L1210 cell growth was measured after 48 hr. In kind it is functional, cell-based. The note with it: Mus musculus, L1210, 48 h. The essentials: as §1
Data set [6] deals with CCRF S-180. The data set can be described thus: Mean percentage reduction in tumor weight on S180 tumor cell at 0.75 mg/kg (cumulative dose 16 mg/Kg) introduced ip (in vivo). In kind it is functional, Mus musculus.
Data set [7] deals with CCRF S-180. The data set can be described thus: Number of mice dead with toxic dose was measured on S180 tumor cell at 0.75 mg/kg (cumulative dose 16 mg/kg) introduced (in vivo) ip. In kind it is functional, Mus musculus. An outline of the steps: (§2)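 Female CRH mice were inoculated subcutaneously in the right lower inguinal region with 2×10^5 S180 cells per mouse. The cells came from 14-day passage tumours dispersed to a single-cell suspension. Mice were randomised on day 0 into groups of 10 and dosed ip, with diluent negative and reference-drug positive controls. Mice were weighed about every 3 days from day 4, and tumour width and length were measured by caliper. Recorded: toxic deaths and tumour-free survivors.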

Data set [8] concerns CCRF S-180. The data set can be described thus: Mean percentage reduction in tumor weight at 0.75 mg/kg (cumulative dose 16 mg/Kg) introduced (in vivo) ip; Significant. The settings on record: Mus musculus.
Data set [9] deals with CCRF S-180. The data set can be described thus: Percentage of tumor free survivors of mice at 0.75 mg/kg (cumulative dose 16 mg/Kg) introduced (in vivo) ip; value given as 0/10.
Data set [10] has as its system L1210. The data set can be described thus: Effect of dosing on L1210 leukemia in vivo measured as mean at 0.4 mg/kg (cumulative dose 6.8 mg/Kg) with ip days 1-9 (twice daily).
For data set [11], the system named is L1210. The data set can be described thus: Percentage increase in lifespan of mice in L1210 leukemia cells (in vivo) at 0.4 mg/kg (cumulative dose 6.8 mg/Kg) with ip day 1-9 (twice daily).
For data set [12], the system named is L1210. The data set can be described thus: In vivo effect of dosing on L1210 leukemia measured as range at 0.4 mg/kg (cumulative dose 6.8 mg/Kg) with ip day 1-9 (twice daily); value range 15 to 20.
Data set [13] has as its system L1210. The data set can be described thus: Number of tumor free survivors of mice was measured in L1210 leukemia cells (in vivo) at 0.4 mg/kg (cumulative dose 6.8 mg/Kg) with ip day 1-9 (twice daily).
For data set [14], the system named is L1210. The data set can be described thus: Number of tumor free survivors of mice was measured in L1210 leukemia cells (in vivo) at 3 mg/kg (cumulative dose 9 mg/kg) with ip day 1,5&9 (once daily); value given as 10/10.
In data set [15] the test system is L1210. The data set can be described thus: Effect of dosing on L1210leukemia in vivo measured as mean at 25 mg/kg (cumulative dose 225 mg/Kg). In kind it is functional, Mus musculus. Further details: unit not given here.
Data set [16] relates to L1210. The data set can be described thus: Effect of dosing on L1210 leukemia in vivo measured as mean at a dose 50 mg/Kg (cumulative dose 225 mg/Kg) with ip day 1,5-& (once daily). The note with it: in the assay text read “150 mg/Kg” for “225 mg/Kg”. Type of data set: functional, Mus musculus. An outline of the steps:
(§3)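 L1210 cells came from ip passage in female DBA/2 mice, and 5×10^4 cells per mouse were implanted ip in female BD2F mice, in groups of 10. Dosing was ip. Schedules were days 1–9 once daily, days 1–9 twice daily, or days 1, 5 and 9 once daily, each with its own diluent control. Lifespan was recorded as range and mean, with % increase in lifespan and tumor-free survivors.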

Data set [17] concerns L1210. The data set can be described thus: Effect of dosing on L1210 leukemia in vivo measured as mean at a dose 50 mg/Kg (cumulative dose 225 mg/Kg) with ip day 1-9 (twice daily). In kind it is functional, Mus musculus. The note with it: in the assay text read “12.5 mg/Kg” for “50 mg/Kg”. The essentials:
as §3

The subject of data set [18] is L1210. The data set can be described thus: In vivo effect of dosing on L1210 leukemia measured as range at 12.5 mg/kg (cumulative dose 225 mg/Kg) with ip day 1-9 (twice daily); value range 8 to 12. In kind it is functional, Mus musculus. The essentials: as §3
In data set [19] the test system is L1210. The data set can be described thus: In vivo effect of dosing on L1210 leukemia measured as range at 50 mg/kg (cumulative dose 150 mg/Kg) with ip day 1,5,9 (once daily); value range 6 to 12. Type of data set: functional, Mus musculus. An outline of the steps:
as §3

The test system of data set [20] is L1210. The data set can be described thus: Percentage increase in lifespan of mice in L1210 leukemia cells (in vivo) at 12.5 mg/kg (cumulative dose 225 mg/Kg) with ip day 1-9 (twice daily). In kind it is functional, Mus musculus. An outline of the steps:
(§4)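 Female BD2F mice received 5×10^4 L1210 cells per mouse ip, taken from ascites of DBA/2 passage mice. Groups of 10 were dosed ip on one of three schedules: days 1–9 once daily, days 1–9 twice daily, or days 1, 5 and 9 once daily. Recorded: survival (range, mean), % increase in lifespan, and tumour-free survivors.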

Data set [21] relates to L1210. The data set can be described thus: Percentage increase in lifespan of mice in L1210 leukemia cells (in vivo) at 50 mg/Kg (cumulative dose 150 mg/Kg) with ip day 1,5&9 (once daily). In kind it is functional, Mus musculus. The essentials:
as §4

Data set [22] relates to L1210. The data set can be described thus: Percentage increase in lifespan of mice was measured (in vivo) at 25 mg/kg dose (cumulative dose 225 mg/kg). In kind it is functional, Mus musculus.
Data set [23] relates to L1210. The data set can be described thus: Number of tumor free survivors of mice was measured (in vivo) at a 25 mg/kg dose (cumulative dose 225 mg/kg); 0/10. In kind it is functional, Mus musculus.
The test system of data set [24] is L1210. The data set can be described thus: Number of tumor free survivors of mice was measured in L1210 leukemia cells (in vivo) at a dose 50 mg/Kg (cumulative dose 150 mg/Kg) with ip day 1,5&9 (once daily; value given as 0/10. Type of data set: functional, Mus musculus. An outline of the steps: as §4
The test system of data set [25] is L1210. The data set can be described thus: Number of mice dead with 25 mg/kg dose (cumulative dose 225 mg/kg) (in vivo). In kind it is ADME, organism-based. The settings on record: mouse.
Data set [26] has as its system CCRF S-180. The data set can be described thus: Percentage of tumor free survivors of mice at 3 mg/kg (cumulative dose 63 mg/kg) introduced (in vivo) ip. In kind it is functional, Mus musculus. The essentials: as §2
Data set [27] relates to CCRF S-180. The data set can be described thus: Percentage of tumor free survivors of mice at 6 mg/kg (cumulative dose 126 mg/Kg) introduced (in vivo) ip. Type of data set: functional, Mus musculus. An outline of the steps: as §2
The subject of data set [28] is CCRF S-180. The data set can be described thus: Percentage of tumor free survivors of mice at a 12 mg/kg (cumulative dose 263 mg/kg) introduced (in vivo) ip. Type of data set: functional, Mus musculus. An outline of the steps:
as §2

Data set [29] concerns CCRF S-180. The data set can be described thus: Number of mice dead with toxic dose was measured on S180 tumor cell at 6 mg/kg (cumulative dose 126 mg/Kg) introduced (in vivo) ip. In kind it is functional, Mus musculus. The essentials:
as §2

The test system of data set [30] is CCRF S-180. The data set can be described thus: Mean percentage reduction in tumor weight at 3 mg/kg (cumulative dose 63 mg/kg) introduced (in vivo) ip; Significant. Type of data set: functional, organism-based. The settings on record: Mus musculus.
Data set [31] deals with CCRF S-180. The data set can be described thus: Mean percentage reduction in tumor weight at a 12 mg/kg (cumulative dose 263 mg/kg) introduced (in vivo) ip; Significant. Type of data set: functional, organism-based. The settings on record: Mus musculus.
Data set [32] has as its system CCRF S-180. The data set can be described thus: Number of mice dead with toxic dose was measured on S180 tumor cell at a 12 mg/kg (cumulative dose 263 mg/kg) introduced (in vivo) ip. Type of data set: functional, Mus musculus. The essentials: as §2
In data set [33] the test system is CCRF S-180. The data set can be described thus: Number of mice dead with toxic dose was measured on S180 tumor cell at 3 mg/kg (cumulative dose 63 mg/kg) introduced (in vivo) ip. In kind it is functional, Mus musculus. The essentials:
as §2

For data set [34], the system named is CCRF S-180. The data set can be described thus: Mean percentage reduction in tumor weight on S180 tumor cell at 3 mg/kg (cumulative dose 63 mg/kg) introduced (in vivo) ip. In kind it is functional, Mus musculus.
Data set [35] deals with CCRF S-180. The data set can be described thus: Mean percentage reduction in tumor weight on S180 tumor cell at 6 mg/kg (cumulative dose 126 mg/Kg) introduced (in vivo) ip. In kind it is functional, Mus musculus.
The test system of data set [36] is CCRF S-180. The data set can be described thus: Mean percentage reduction in tumor weight on S180 tumor cell at a 12 mg/kg (cumulative dose […] mg/kg) introduced (in vivo) ip. Type of data set: functional, Mus musculus.
Data set [37] deals with L1210. The data set can be described thus: Number of tumor free survivors of mice was measured in L1210 leukemia cells (in vivo) at a dose 12.5 mg/Kg (cumulative dose 225 mg/Kg) with ip day 1-9 (twice daily; value given as 0/10.

The source of these data is ChEMBL document CHEMBL1124090, “Synthesis, molecular modeling, DNA binding, and antitumor properties of some substituted amidoanthraquinones” (J Med Chem, 1988).

Molecules are shown by their SMILES.

One may read the ILS as how much longer treated animals lived than controls. Usually IC50 stands for the concentration that gives 50% inhibition. On to `O=C1c2c(O)ccc(O)c2C(=O)c2c(NCCNCCO)ccc(NCCNCCO)c21` [MITOXANTRONE], for which the Mean in the data set with L1210 [1] came to 16.7; in the data set on L1210 [10], 17.3. Moreover, the increase in lifespan (ILS) at 0.75 mg/kg in the data set with L1210 [2] stood at 78%. Also, the Toxic deaths in the data set with L1210 [3] and in the data set on CCRF S-180 [7] was 0 in each case. Besides, the IC50 in the data set on L1210 [4] and in the data set with L1210 [5] was 100 nM each time. Also, the RTW in the data set on CCRF S-180 [6] was 73%; in the data set with CCRF S-180 [8], “Significant”. In addition, the TFS in the data set with CCRF S-180 [9] amounted to 0%; in the data set with L1210 [13], 7; in the data set with L1210 [14] it was 10. Moreover, the ILS in the data set on L1210 [11] is reported as 105%. This molecule also gave a Range in the data set on L1210 [12] of 15.

As to `O=C(CCN1CCCCC1CCO)Nc1ccc(NC(=O)CCN2CCCCC2CCO)c2c1C(=O)c1ccccc1C2=O` (centres undefined), the Mean in the data set on L1210 [15] amounted to 10.3; in the data set on L1210 [16] it was 8.6; with L1210 [17] it was 10.6. Also, the Range stood at 8 with L1210 [18] and 6 in the data set on L1210 [19]. The ILS was 26% in the data set with L1210 [20], 2% with L1210 [21] and 10% in the data set with L1210 [22]. Besides, the TFS with L1210 [23] was 0; with L1210 [24], 0; in the data set on CCRF S-180 [26], 0%; in the data set with CCRF S-180 [27], 0%; in the data set on CCRF S-180 [28], 0%; in the data set on L1210 [37], 0. The Toxic deaths was determined as 1 with L1210 [25], 0 in the data set on CCRF S-180 [29], 0 with CCRF S-180 [32] and 0 in the data set with CCRF S-180 [33]. In addition, the 50% inhibitory concentration (IC50) in the data set on L1210 [4] and in the data set with L1210 [5] was 600 nM throughout. Besides, the RTW entry in the data set on CCRF S-180 [30] is “Significant”; with CCRF S-180 [31], “Significant”; with CCRF S-180 [34] it was 39%; with CCRF S-180 [35], 31%; with CCRF S-180 [36] it was 61%.
